Data set [1] can be described thus: folding enthalpy; higher = less favourable; fluorescence melt of hairpins on a sequencing array, two-state fit. As to conditions: sodium 0.088 M. The gist of the method: (§1)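 Hairpins were imaged by Cy3 fluorescence on a sequenced MiSeq flow cell with annealed Cy3 and quencher oligos, in 50 mM Na-HEPES pH 8.0, 25 mM NaCl, in 2.5 °C steps up to 60 °C. Bootstrapped two-state fits of normalised signals gave melting temperature and folding enthalpy. Four replicates were combined by inverse variance, and fitted temperatures were raised by 9.35 °C to match UV melts.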

Data set [2] is described as follows: melting temperature; fluorescence melt of hairpins on a sequencing array, two-state fit, raised by 9.35 °C to match UV melts. The following applies: sodium 0.088 M. Summed up:
as §1

In the case of GCACTGCGAAAGCCCTGC (((..((....))..))), in data set [1], the folding enthalpy was -12.5 kcal/mol. Also, the Tm in data set [2] came to 28.8 °C.
The like results for GCACTGCGAAAGCCGCGC ((.(.((....)).).)) were, in that order, -21 kcal/mol and 45.4 °C.
In the case of GCACTGGGAAACCAATGC (((.(((....))).))), the folding enthalpy in data set [1] was -30.1 kcal/mol. Also, the Tm in data set [2] stood at 40.3 °C.
With GCACTGGGAAACCAGCAC (..((((....))))..), the folding enthalpy in data set [1] was -10.1 kcal/mol. Moreover, the Tm in data set [2] stood at 27.3 °C.
For GCACTTCGAAAGAAATGC (((.(((....))).))), in data set [1], the folding enthalpy is -31.3 kcal/mol. The Tm in data set [2] is 42.3 °C.
On the same counts, the results for GCACTTCGAAAGAACTGC (((.(((....))).))) are -22.1 kcal/mol and 34.4 °C.
On the same counts, the results for GCACTTGGAAACAAGCGC ((.((((....)))).)) are -45 kcal/mol and 49.5 °C.
With GCACTTGGAAACAAGTGC (((((((....))))))), the folding enthalpy in data set [1] is -34.6 kcal/mol. Besides, in data set [2], the Tm worked out at 67.7 °C.
The like results for GCAGAACCGAAAGGTTGC (((..(((....)))))) were, in that order, -17.1 kcal/mol and 44.5 °C.
With GCAGAAGCGAAAGCTTGC (((..(((....)))))), in data set [1], the folding enthalpy was -16.2 kcal/mol. Besides, in data set [2], the Tm was 47.2 °C.
In the case of GCAGAAGGAAACTCCTGC ((((.((....)).)))), in data set [1], the folding enthalpy is -20.9 kcal/mol. In addition, in data set [2], the Tm is 40.1 °C.
Turning to GCAGACGAAAGTCGATGC ((((((....)))..))), in data set [1], the folding enthalpy is -17.6 kcal/mol. Moreover, the Tm in data set [2] came to 45.4 °C.
On the same counts, the results for GCAGACGGAAACGTCTAC (.(((((....))))).) are -14.1 kcal/mol and 42.7 °C.
With GCAGAGCCGAAAGGCTGC (((..(((....)))))), in data set [1], the folding enthalpy was -13.8 kcal/mol. In addition, the Tm in data set [2] was 52.9 °C.
With GCAGAGCGAAAGCAATGC (((..((....))..))), the folding enthalpy in data set [1] is -21 kcal/mol. In addition, the Tm in data set [2] amounted to 53.9 °C.
Consider GCAGAGCGAAAGCACAGC ((.(.((....)).).)), for which the folding enthalpy in data set [1] is -15.6 kcal/mol. The Tm in data set [2] amounted to 42.9 °C.
On the same counts, the results for GCAGAGCGAAAGCGCGGC ((.(.((....)).).)) are -20.9 kcal/mol and 60.1 °C.
Consider GCAGAGCGAAAGCTTAGC ((..(((....)))..)), for which the folding enthalpy in data set [1] was -17.5 kcal/mol. In addition, in data set [2], the Tm stood at 41.7 °C.
The like results for GCAGAGCGAAAGCTTTGC (((.(((....))).))) were, in that order, -53.2 kcal/mol and 56.1 °C.
On the same counts, the results for GCAGAGGCGAAAGCCTGC (((..(((....)))))) are -14.5 kcal/mol and 56.7 °C.
On the same counts, the results for GCAGAGGGAAACCCCTGC ((((.((....)).)))) are -33.7 kcal/mol and 49 °C.
With GCAGATGCGAAAGCATGC (((..(((....)))))), the folding enthalpy in data set [1] is -13.6 kcal/mol. Further, the Tm in data set [2] amounted to 47.9 °C.
On to GCAGATGGAAACGTTTGC (((.(.(....).).))), for which, in data set [1], the folding enthalpy was -12.6 kcal/mol. Moreover, in data set [2], the Tm worked out at 28.9 °C.
GCAGCACGAAAGTGTTGC (((.(((....))).))): the folding enthalpy in data set [1] was -37.2 kcal/mol. Also, the Tm in data set [2] stood at 60.6 °C.
For GCAGCAGCGAAAGCTTGC (((..(((....)))))), the folding enthalpy in data set [1] was -13.6 kcal/mol. Moreover, in data set [2], the Tm was determined as 43.5 °C.
GCAGCAGGAAACTACTGC ((((.((....)).)))): the folding enthalpy in data set [1] is -30.5 kcal/mol. Also, the Tm in data set [2] is 45.5 °C.
On the same counts, the results for GCAGCCCCGAAAGGGTGC (((..(((....)))))) are -16.5 kcal/mol and 53.4 °C.
In the case of GCAGCCCGAAAGGGTGC (((.(((....)))))), the folding enthalpy in data set [1] was -20.6 kcal/mol. For the same sequence, the Tm in data set [2] came to 64.4 °C.
On to GCAGCCGAAAGGCCGTGC ((((((....)))..))), for which the folding enthalpy in data set [1] is -13.3 kcal/mol. In addition, in data set [2], the Tm turned out to be 41.9 °C.
The like results for GCAGCCGCGAAAGCGTGC (((..(((....)))))) were, in that order, -8.84 kcal/mol and 48.4 °C.
As to GCAGCCGGAAACGGTTGC (((.(((....))).))), the folding enthalpy in data set [1] was -50.1 kcal/mol. Further, the Tm in data set [2] turned out to be 64.8 °C.
The like results for GCAGCGACGAAAGTCTGC (((..(((....)))))) were, in that order, -16.1 kcal/mol and 48.3 °C.
On to GCAGCGCGAAAGCATTGC (((..((....))..))), for which the folding enthalpy in data set [1] is -14 kcal/mol. Moreover, the Tm in data set [2] amounted to 40.9 °C.
With GCAGCGCGAAAGCCATGC (((..((....))..))), the folding enthalpy in data set [1] is -14.9 kcal/mol. Further, in data set [2], the Tm turned out to be 45.1 °C.
The like results for GCAGCGCGAAAGCCCAGC ((.(.((....)).).)) were, in that order, -10.9 kcal/mol and 28.1 °C.
On the same counts, the results for GCAGCGCGAAAGCCCTGC ((((.((....)).)))) are -25.9 kcal/mol and 60.1 °C.

The values above are taken from the array DNA melting data of Ke et al. (doi:10.1101/2024.01.08.574731).
